Measured values as given in publication PMC11421684 (Food and chemical toxicology : an international journal …, 2014).
Like-named read-outs stand apart in the source and are kept apart here.

How the values were obtained:
[1] = Weight gains, feed and water consumption of gavaged rats; assay type: in vivo, rat
Summary of the method: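 Rats were housed singly at 18–26 °C, 40–70% RH and 12 h light/dark, with feed and water ad libitum. They were gavaged for 10 days from GD10 with vehicle (1% CMC-Na) or 1000 mg/kg BW/day test compound. Fluid intake was measured every 3 days and feed every 7 days. For dams, adjusted gain = GD20 body weight minus gravid uterus weight and GD10 weight.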

[2] = Body weight and organ weights standardized to body weight; assay type: in vivo, rat; details: 1000 mg/kg BW/day; for Paired kidney weight standardized to body weight (% ± SEM): group mean
[3] = test system: pregnant rats; assay: Reproductive indices at necropsy; assay type: in vivo, rat; details: dams
Summary of the method: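 Time-pregnant rats were gavaged daily for 10 days from GD10 with 1% CMC-Na or 1000 mg/kg BW/day test compound. At necropsy the gravid uterus was removed whole and weighed, and corpora lutea, implants, and early and late deaths were recorded. Groups were compared against both control and the other triazine group.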

[4] = test system: fetuses; assay: Fetal data; assay type: in vivo, rat; details: dams, 1000 mg/kg BW/day, GD20
Summary of the method: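 Dams were dosed by gavage (1000 mg/kg BW/day or 1% CMC-Na vehicle) for 10 days from GD10. At GD20 necropsy, the gravid uterus was removed whole and weighed. Each viable fetus was recorded for uterine position, sex, weight, crown-rump length and external abnormalities. Runts were defined as below 70% of the control litter average weight by gender.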

[5] = test system: kidney; assay: Kidney wet-mount analysis for renal crystals; assay type: in vivo, rat
Summary of the method: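 After 10 days of gavage at 1000 mg/kg BW/day, a thin fresh renal slice spanning cortex and medulla was weighed. It was compressed between two slides with a coverslip and examined fresh by light microscopy. Crystals were ranked on a subjective 0–5 scale; some views used polarised light.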

[6] = Serum chemistry, renal function; assay type: in vivo, rat; details: for Blood urea nitrogen (mean ± SEM) / Creatinine (mean ± SEM) / Uric acid (mean ± SEM): serum
Summary of the method: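 Serum was taken from pregnant and non-pregnant rats after 10 days of gavage with vehicle or 1000 mg/kg BW/day test compound. Samples were brought to room temperature. BUN, creatinine and uric acid were measured on a benchtop veterinary chemistry analyser. Results were compared with control and the other treated group.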

[7] = Serum triazine analysis by LC-MS/MS; assay type: in vivo; details: pregnant female rats, individual rat; label = dose group; LOD 0.4 μg/mL
Summary of the method: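 Serum was collected from each rat after 10 daily gavages of 1000 mg/kg BW/day test compound or vehicle. Melamine and cyanuric acid were quantified by a previously published LC-MS/MS method, validated with pre-spiked serum samples at several fortification levels. Natural-log serum concentrations were compared between pregnant and non-pregnant rats by two-sided t-test (p ≤ 0.05).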

[8] = Amniotic fluid triazine analysis by LC-MS/MS; assay type: in vivo, rat; details: pregnant female rats, pooled by dam; label = dose group; LOD 0.4 μg/mL
Summary of the method: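 Amniotic fluid came from GD20 dams gavaged for 10 days with vehicle or 1000 mg/kg BW/day test compound. Melamine and cyanuric acid were measured by a previously published LC-MS/MS method, validated with pre-spiked amniotic fluid. Serum-to-amniotic fluid Pearson correlations were run only on rats with both samples (p ≤ 0.05).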

[9] = Formalin, ethanol and freezing effects on renal crystals; set-up: species or system rat
Summary of the method: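 Fresh kidney wet-mounts with crystal rank 4–5 were flooded with 10% neutral buffered formalin and photographed repeatedly. Times were 0, 1, 2, 3 and 24 h for melamine-exposed kidney and 0, 10, 20, 30 min and 1 h for cyanuric acid-exposed kidney. Sections in 100% ethanol were checked daily for up to 6 days. Frozen tissue, either freeze–thawed or held at −70 °C, was cut into 6 μm cryosections, unstained or unfixed H&E.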

[10] = test system: kidney and bladder; assay: Histopathology of kidney and bladder; assay type: in vivo, rat
[11] = test system: rats; assay: Clinical observations and survival; assay type: in vivo, rat; details: 1000 mg/kg BW/day
Summary of the method: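 Female rats, time-pregnant or non-pregnant, were weight-stratified and randomised from GD10. They were gavaged each morning for 10 days with 1% CMC-Na vehicle or 1000 mg/kg BW/day test compound at 1 mL/100 g (n = 11/group; pregnant high-triazine group n = 13). Observations were made at least twice on day 1, then at least daily, covering skin, fur, eyes, mucosa, autonomic/CNS signs and behaviour. Animals removed early were counted as deaths.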

[12] = oral, female rats; ref Jacob et al., 2012; cited from earlier work
[13] = test system: ABCB1; details: MDCK cells; ref Partanen et al. (2012); cited from earlier work
[14] = test system: ABCC2; details: MDCK cells; ref Partanen et al. (2012); cited from earlier work
[15] = test system: ABCG2; details: MDCK cells; ref Partanen et al. (2012); cited from earlier work
[16] = pregnant rats, ref Jingbin et al. (2010), cited from earlier work
[17] = test system: pregnant rats; details: F344 rats, MEL in feed; ref Melnick et al. (1984); cited from earlier work
[18] = not pregnant rats, 1000 mg/kg BW/day
[19] = pregnant rats, 1000 mg/kg BW/day
[20] = 1000 mg/kg BW/day, necropsy GD20
[21] = kidney, H&E, pregnant and non-pregnant

Nc1nc(N)nc(N)n1 [MEL, melamine]
Total feed consumption (g ± SEM) [1, 18]: 112.3 ± 9.2^^ g
Total water consumption (g ± SEM) [1, 18]: 295.1 ± 21.9 g
Total bw gain (g ± SEM) ([1]; not pregnant rats, 1000 mg/kg BW/day gavage 10 days, brackets indicate negative): (9.1) ± 6.5^^ g
Total feed consumption (g ± SEM) [1, 19]: 122.2 ± 11.0^^ g
Total water consumption (g ± SEM) [1, 19]: 391.8 ± 43.6 g
Total bw gain (g ± SEM) ([1]; pregnant rats, 1000 mg/kg BW/day gavage GD10-20): 5.7 ± 14.9^^ g
Adjusted weight gain (g ± SEM) ([1]; pregnant rats, GD20 body weight minus gravid uterus weight and GD10 weight, brackets indicate negative, 1000 mg/kg BW/day): (32.0) ± 14.6^^ g
GD20 Body weight (g ± SEM) ([2]; not pregnant rats): 211.3 ± 6.3 g
Heart weight standardized to body weight (% ± SEM) ([2]; not pregnant rats): 0.43 ± 0.02 %
Left kidney weight standardized to body weight (% ± SEM) ([2]; not pregnant rats): 0.65 ± 0.06%
Liver weight standardized to body weight (% ± SEM) ([2]; not pregnant rats): 3.70 ± 0.14%
Right kidney weight standardized to body weight (% ± SEM) ([2]; not pregnant rats): 0.68 ± 0.08^^ %
Spleen weight standardized to body weight (% ± SEM) ([2]; not pregnant rats): 0.26 ± 0.02%
Paired kidney weight standardized to body weight (% ± SEM) ([2]; not pregnant rats): 1.33 ± 0.13^^ %
GD20 Body weight (g ± SEM) ([2]; pregnant rats): 247.6 ± 11.5 g
Heart weight standardized to body weight (% ± SEM) ([2]; pregnant rats): 0.37 ± 0.03^^ %
Left kidney weight standardized to body weight (% ± SEM) ([2]; pregnant rats): 0.52 ± 0.05%
Liver weight standardized to body weight (% ± SEM) ([2]; pregnant rats): 3.64 ± 0.08%
Right kidney weight standardized to body weight (% ± SEM) ([2]; pregnant rats): 0.56 ± 0.05^^ %
Spleen weight standardized to body weight (% ± SEM) ([2]; pregnant rats): 0.16 ± 0.03%
Paired kidney weight standardized to body weight (% ± SEM) ([2]; pregnant rats): 1.09 ± 0.10^^ %
No. corpea lutea (mean ± SEM) ([3]; 1000 mg/kg BW/day gavage GD10-20, necropsy GD20): 15.1 ± 0.4
Early and late deaths (mean% of implants ± SEM) [3, 20]: 60.3 ± 14.2^^ % of implants
Early deaths (mean% of implants ± SEM) [3, 20]: 28.8 ± 12.5^@ % of implants
Implant efficiency (mean% ± SEM) [3, 20]: 88.0 ± 3.6%
Late deaths (mean% of implants ± SEM) [3, 20]: 31.6 ± 13.1 % of implants
No. fetuses alive (mean ± SEM) [3, 20]: 5.5 ± 2.0
No. implants (mean ± SEM) [3, 20]: 13.3 ± 0.6
Percent alive both genders (mean% ± SEM) [3, 20]: 39.7 ± 14.2%
Percent live females (mean% ± SEM) [3, 20]: 40.7 ± 3.8%
Average crown rump length (mean cm ± SEM) [4]: 3.62 ± 0.23^^ cm
Average fetal body weight (g ± SEM) [4]: 2.85 ± 0.48^^ g
Litter size (mean ± SEM) [4]: 5.5 ± 2.0^^
Number of rats with non-pigmented pyramidal uroliths adjacent to the papilla ([5]; 1000 mg/kg BW/day): 4
Treated rats that developed renal crystals (percent) ([5]; pregnant and non-pregnant combined, MEL n = 24, CYA n = 22, wet-mount): 96%
Number of treated rats that developed renal crystals ([5]; pregnant and non-pregnant combined, MEL of 24, CYA of 22, wet-mount): 23
Effect on uric acid serum levels versus control rats ([6]; 1000 mg/kg BW/day): did not appear to have an effect
Blood urea nitrogen (mean ± SEM) [6, 18]: 62.45 ± 17.32^^ mg/dL
Creatinine (mean ± SEM) [6, 18]: 1.28 ± 0.27^^ mg/dL
Uric acid (mean ± SEM) [6, 18]: 4.18 ± 0.29 mg/dL
Mean creatinine of all treated rats ([6]; pregnant and non-pregnant pooled): 1.4 mg/dL
Mean BUN of all treated rats ([6]; pregnant and non-pregnant pooled, all but one had crystals): 69 mg/dL
BUN and creatinine levels, elevation over control and CYA group levels ([6]; pregnant and non-pregnant rats): 2–4 times
Blood urea nitrogen (mean ± SEM) [6, 19]: 78.25 ± 18.41^^ mg/dL
Creatinine (mean ± SEM) [6, 19]: 1.45 ± 0.22^^ mg/dL
Uric acid (mean ± SEM) [6, 19]: 3.45 ± 0.12 mg/dL
CYA concentration, Serum [7]: <LOD
CYA concentration, Amniotic Fluid [8]: <LOD
Stability of crystals to freeze–thaw cycles ([9]; frozen kidney tissue, CYA stable if held at −70 °C): able to withstand freeze–thaw cycles
Period over which crystals progressively dissolve in 100% ethanol ([9]; kidney wet-mount sections): 6 days
Time within which crystal presence was greatly reduced in formalin ([9]; kidney wet-mount sections): ≤ 2 h
Number of rats with epithelial necrosis in the bladder ([10]; MEL: pregnant rats, minimal to marked, CYA: 1 pregnant, 2 non-pregnant, mild): 3
Rats with tubular dilation [10, 21]: 92%
Rats with tubular necrosis [10, 21]: 100%
Animals removed from the study early ([11]; non-pregnant rats (n = 11)): 1
Maternal health during 10 day dosing period ([11]; pregnant and non-pregnant rats): lost condition
Animals removed from the study early ([11]; pregnant rats (n = 13)): 7
Area under the curve (AUC) [12]: 1.992 µg·h/mL
Half-life [12]: 1.92 h
Substrate for ABC transporter ABCB1 [13]: not a substrate
Substrate for ABC transporter ABCC2 [14]: not a substrate
Substrate for ABC transporter ABCG2 [15]: not a substrate
Detection of melamine in amniotic fluid ([16]; 40 mg/kg BW GD13 to GD20): did not detect
Detection of melamine in amniotic fluid ([16]; 400 mg/kg BW): detected
Amniotic fluid concentration as percent of maternal serum [16]: approximately 17%
Microscopically-observed pathology in the ovaries or uteri [17]: did not report any microscopically-observed pathology
